Source: PubChem BioAssay
FLuc stim CS – FLuc activators, initial screening, artefact control for FLuc-dependent activation tests, biochemical, ATPlite luminescence; activation factor at 10 µM; Luciferin 4-monooxygenase (Photinus pyralis), P08659; AID 1027, 2008; ATPlite luciferase biochemical, 10 min; 0 = ATP-free wells, 1 = DMSO control; 200,000 tested, under 10 active;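 active = luciferase activation factor, scaled between plate controls, of at least 2 with compound at 10 µM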
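System: luciferase plus luciferin reagent, cell-free; medium: PBS as buffer for the ATP substrate; dosing: test compounds dosed from 2 mM stocks in 100% DMSO; timing: 10 min post-reagent at room temperature; measured by: luminescence measurement of luciferase light output; evaluation: luciferase activation, seen as luminescence increase over controls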
APP 5'UTR act – activators of APP 5'UTR luciferase reporter, primary screen, SH-SY5Y cells; SH-SY5Y APP 5'UTR luciferase reporter, luminescence; zero percent = DMSO vehicle wells; activation, % at 2 µM; hit rate 1% among 190,000; AID 1276, 2008;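 active = activation above a set limit, based on mean plus 3 SD of controls, cut at about 140% in these data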
NF-kB expr up – activators of NF-kB expression in neurons, primary screen, cell-based, HTS | hit rate 1.6% among 190,000 | fold change at 12.5 µM | human neuronal cells, NF-kB reporter expression; hits give high values; in the data active = fold change above about 3.3
FLuc inh counter – firefly luciferase enzyme inhibitors, primary screen, artefact control for luciferase-based inhibitor screens, biochemical, luminescence, ATPLite; AID 1006, 2008; hit rate 1.5% among 200,000; inhibition, % at 10 µM; 10 min;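 active = inhibition above about 50% when tested at 10 µM, limit read from the data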
Pf gametocyte – late stage P. falciparum gametocyte viability inhibitors, primary screen, ATP luminescence, HTS; hit rate 0.065% among 150,000; P. falciparum stage V gametocytes, 24 h; inhibition, % at 10.9 µM;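 active = inhibition above the mean plus 3 SD of compounds within the control limits, set per campaign, cut at about 38% in these data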;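 also: 0% = DMSO wells and 100% = medium only without gametocytes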
STAT1 act – STAT1 signaling activators, primary screen, cell-based, HTS, luciferase reporter; NIH 3T3 STAT1-luciferase reporter, IFN-gamma, luminescence; 100% = IFN-gamma alone, no compound; activation (% of control), % at 5.5 µM; hit rate 2.6% among 200,000;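 active = activation above the screen-wide mean activation plus 3 SD, cut at about 130% in these data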;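 also: raw ratio to IFN-gamma control signal so 100% means no change and 0% no light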
Active calls of the source: *; . = not tested or not shown. An excerpt weighted towards active compounds, which were near 3.5% of everything screened.

SMILES	FLuc stim CS	APP 5'UTR act	NF-kB expr up	FLuc inh counter	Pf gametocyte	STAT1 act
CCn1nnc(-c2ccc(N)cc2)n1	1	6	1.2	-4	.	85
CC(C)c1ccc2oc(-c3cc(N)ccc3O)nc2c1	0.1	158*	2.4	93*	-18	116
COc1ccc(Oc2nnc(C)c3ccccc23)cc1	0.9	38	3.5*	14	.	130*
Nc1ccccc1-c1nc2ccccc2s1	0.9	119	2.4	15	-6	144*
NC(=O)c1ccccc1NC(=O)CC12CC3CC(CC(C3)C1)C2	.	.	.	.	13	.
O=C(/C=C/c1ccc2c(c1)OCO2)Nc1nncs1	.	.	.	.	-3	.
Cc1ccccc1OCc1nc2c3cnn(C)c3ncn2n1	1	-15	2.5	4	-12	141*
CC(CC(=O)Nc1nc2ccccc2[nH]1)c1ccccc1 (configuration not stated)	0.8	123	2.5	25	.	145*
COc1ccc(CC(NC(C)=O)C(=O)NC2CCN(c3nnnn3-c3ccccc3)CC2)cc1OC (configuration not stated)	1	12	1.3	-4	.	101
O=C(O)c1cccnc1SCC(=O)N1CCCCCC1	1	-6	0.88	-3	12	99
O=C(O)C(F)=C1c2ccccc2-c2ccccc21	.	.	.	.	-12	.
CC(C)C(OC(=O)c1cccs1)C(=O)NCc1ccc2c(c1)OCO2 (configuration not stated)	1.1	21	1.4	-6	5	95
CCc1cc(C(=O)Nc2ccccc2)cs1	0.6	97	3.7*	43	.	135*
N#Cc1ccc(CSc2nnc(NC(=O)CN3C(=O)C4CC=CCC4C3=O)s2)cc1 (configuration not stated)	1.1	16	0.83	-6	.	94
O=C(N/N=C/c1cn(-c2cccs2)nc1-c1ccccc1)c1ccccc1Br	0.9	19	0.61	8	.	96
CC1CCN(C(=O)c2[nH]cnc2C(=O)NC2CCN(C(=O)OC(C)(C)C)CC2)CC1	.	.	.	.	4	.
Cc1sc(NC(=O)C2CCCCC2C(=O)O)c(C(N)=O)c1-c1ccccc1 (configuration not stated)	0.5	36	1.1	55*	-2	127
Cc1cccc(/C=C/C(=O)c2ccc(N3CCOCC3)cc2)c1	0.8	-1	0.9	22	-2	105
CCCc1noc(-c2ccc(-c3ccccc3)cc2)n1	0.7	124	5.7*	28	-2	138*
Cc1ccc(-c2cc(C(=O)NC3=NCCS3)c3ccccc3n2)cc1C	0.3	49	1	65*	.	118
CC(C)(C)c1ccc(OCc2ccc(C(=O)N/N=C/c3ccc([N+](=O)[O-])cc3)o2)cc1	1	21	1.3	-1	2	131*
CCc1ccc(Nc2cc(C)nc3ncnn23)cc1	.	.	.	.	11	.
CCOC(=O)c1ccc(Nc2nc(=O)c3cccnc3s2)cc1	1	19	4.1*	1	.	112
CCCS/C(N)=N/N=C/c1ccccc1O	0.8	90	3.3*	20	.	100
Cc1ccc(-c2ccc(CO)o2)cc1N	1	43	1.1	4	18	101
COc1cc(C(=O)NCC(=O)N/N=C(/C)c2cccs2)cc(OC)c1OC	1.1	0	1.2	-8	-2	97
CC(C)c1nnc(NC(=O)c2ccc(N3C(=O)CCC3=O)cc2)s1	1	5	1.9	0	.	136*
COc1ccc(Cl)cc1C(=O)Nc1ccc2c(c1)OCO2	0.6	39	1.2	38	.	135*
CS(=O)(=O)N1CCc2cc(NC(=O)c3ccc(Cl)cc3Cl)ccc21	1	-3	1.4	0	-5	129*
